Results on five molecules are retold here after ChEMBL document CHEMBL3098129, “Preparation and evaluation of deconstruction analogues of 7-deoxykalafungin as AKT kinase inhibitors” (Bioorg Med Chem Lett, 2014).

Test [1] addresses RAC-alpha serine/threonine-protein kinase (Homo sapiens, UniProt P31749). As to the kind of experiment: Inhibition of recombinant AKT1 (unknown origin) using serine/threonine 06 peptide as substrate after 1 hr by FRET based Z'-LYTE assay. In a few lines: (§1)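 Run with a commercial Z'-LYTE kit, a FRET read-out of the kinase phosphorylating a peptide substrate. It detects functional inhibition of kinase activity regardless of mechanism.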

Test [2] concerns the target cAMP-dependent protein kinase catalytic subunit alpha (Homo sapiens, UniProt P17612). The test is described as follows: Inhibition of PKAalpha (unknown origin) using serine/threonine 01 peptide as substrate after 1 hr by FRET based Z'-LYTE assay. In a few lines: as §1

RAC-alpha serine/threonine-protein kinase, sequence (P31749 whole entry): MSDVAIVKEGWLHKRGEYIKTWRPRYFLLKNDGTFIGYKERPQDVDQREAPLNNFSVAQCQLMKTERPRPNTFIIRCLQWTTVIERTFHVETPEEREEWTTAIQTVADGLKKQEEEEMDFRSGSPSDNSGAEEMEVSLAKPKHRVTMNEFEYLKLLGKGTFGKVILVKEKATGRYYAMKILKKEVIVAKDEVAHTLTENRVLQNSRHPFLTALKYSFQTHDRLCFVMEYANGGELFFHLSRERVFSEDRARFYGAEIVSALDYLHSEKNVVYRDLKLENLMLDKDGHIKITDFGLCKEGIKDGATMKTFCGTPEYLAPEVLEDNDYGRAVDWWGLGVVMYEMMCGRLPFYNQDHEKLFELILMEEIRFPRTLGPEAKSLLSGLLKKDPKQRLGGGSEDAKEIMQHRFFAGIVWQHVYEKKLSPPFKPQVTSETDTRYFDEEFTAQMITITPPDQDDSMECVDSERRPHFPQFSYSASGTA

Regarding `O=C1C[C@@H](O)[C@@H](C2=CC(=O)c3ccccc3C2=O)O1`, the IC50 in test [1] came out at 2.94 µM; in test [2], 0.43 µM.
On the same counts, the results for `COC/C=C/C(=O)c1ccccc1` are 50 µM and > 100 µM.
Turning to `COC(=O)CC/C=C/C(=O)c1ccccc1`, the IC50 is 13.7 µM in test [1] and > 100 µM in test [2].
For `C=CC(=O)c1ccccc1`, the results for the IC50 in test [1] and in test [2] were 12.3 µM and > 100 µM, respectively.
On the same counts, the results for `C[C@H]1O[C@@H]2CC(=O)O[C@@H]2C2=C1C(=O)c1ccccc1C2=O` are 0.28 µM and > 100 µM.

Broadly, the IC50 is the concentration needed to halve the response being measured.
